Laboratory results reported in ChEMBL document CHEMBL1287804, “Synthesis, binding studies and molecular modeling of novel cannabinoid receptor ligands” (Bioorg Med Chem, 2010).
The source made the active and inactive calls. The rule behind the calls is not given here.

Tests used:
Cannabinoid receptor 1 [1] = molecular target: T1, Cannabinoid receptor 1 (Homo sapiens, UniProt P21554); experiment: Displacement of [3H]-CP-55940 from human recombinant CB1 receptor expressed in HEK293 cells at 10 uM; type: cell-based
T1 sequence (P21554 whole entry): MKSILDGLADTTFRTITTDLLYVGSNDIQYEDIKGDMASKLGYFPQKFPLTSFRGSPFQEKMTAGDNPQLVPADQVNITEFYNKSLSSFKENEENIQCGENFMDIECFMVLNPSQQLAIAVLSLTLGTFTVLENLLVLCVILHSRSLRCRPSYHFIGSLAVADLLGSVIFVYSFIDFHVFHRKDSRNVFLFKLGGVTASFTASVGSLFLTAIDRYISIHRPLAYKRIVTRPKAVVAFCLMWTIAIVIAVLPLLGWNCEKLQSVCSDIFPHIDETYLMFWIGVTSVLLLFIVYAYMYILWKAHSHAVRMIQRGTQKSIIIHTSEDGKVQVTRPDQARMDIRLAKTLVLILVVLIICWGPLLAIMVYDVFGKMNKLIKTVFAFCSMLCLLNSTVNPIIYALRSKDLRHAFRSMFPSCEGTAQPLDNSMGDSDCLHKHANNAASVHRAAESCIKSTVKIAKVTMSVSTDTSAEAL
Method in brief: (§1)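 Radioligand binding with human recombinant CB1 and CB2 receptors. The highest concentration tested was 10 µM, and percent displacement was recorded at that concentration. IC50 and Ki were calculated for each receptor. The selectivity index is Ki(CB1)/Ki(CB2).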

Cannabinoid receptor 1 [2] = molecular target: T1, Cannabinoid receptor 1; experiment: Displacement of [3H]-CP-55940 from human recombinant CB1 receptor expressed in HEK293 cells; type: cell-based; method in brief: as §1
Cannabinoid receptor 2 [3] = molecular target: T2, Cannabinoid receptor 2 (Homo sapiens, UniProt P34972); experiment: Displacement of [3H]-CP-55940 from human recombinant CB2 receptor expressed in HEK293 cells at 10 uM; type: cell-based; method in brief: as §1
T2 sequence (P34972 whole entry): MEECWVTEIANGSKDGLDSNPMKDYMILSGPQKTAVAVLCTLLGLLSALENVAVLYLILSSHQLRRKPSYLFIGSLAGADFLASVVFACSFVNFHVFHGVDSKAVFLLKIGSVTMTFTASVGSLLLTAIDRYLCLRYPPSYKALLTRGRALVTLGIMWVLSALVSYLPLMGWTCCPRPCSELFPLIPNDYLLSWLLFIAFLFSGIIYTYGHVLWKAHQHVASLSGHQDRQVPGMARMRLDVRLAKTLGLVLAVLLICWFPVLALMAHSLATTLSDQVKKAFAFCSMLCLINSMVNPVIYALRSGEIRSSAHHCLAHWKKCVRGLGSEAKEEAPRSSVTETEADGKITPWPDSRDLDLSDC

[4] = molecular target: T3, Fatty-acid amide hydrolase 1 (Rattus norvegicus) (UniProt P97612); experiment: Inhibition of FAAH-mediated [14C]anandamide hydrolysis in rat brain membrane assessed as [14C]-ethanolamine production up to 50 uM after 30 mins by scintillation counting; type: cell membranes
T3 sequence (whole entry): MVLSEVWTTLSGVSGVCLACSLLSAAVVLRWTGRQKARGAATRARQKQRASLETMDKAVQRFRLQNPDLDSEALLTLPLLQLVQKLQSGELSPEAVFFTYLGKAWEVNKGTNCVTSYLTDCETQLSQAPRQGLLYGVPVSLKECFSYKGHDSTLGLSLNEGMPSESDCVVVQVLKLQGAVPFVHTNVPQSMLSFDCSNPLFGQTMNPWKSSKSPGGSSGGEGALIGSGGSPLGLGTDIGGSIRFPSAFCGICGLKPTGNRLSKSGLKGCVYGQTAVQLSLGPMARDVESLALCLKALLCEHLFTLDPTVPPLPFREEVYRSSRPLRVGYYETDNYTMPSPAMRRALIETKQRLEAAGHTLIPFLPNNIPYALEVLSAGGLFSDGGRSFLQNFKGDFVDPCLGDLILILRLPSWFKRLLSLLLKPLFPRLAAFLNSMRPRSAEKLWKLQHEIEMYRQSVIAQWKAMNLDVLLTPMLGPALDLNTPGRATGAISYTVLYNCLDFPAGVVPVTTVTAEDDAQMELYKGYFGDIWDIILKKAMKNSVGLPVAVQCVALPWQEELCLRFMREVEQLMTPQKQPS

Cannabinoid receptor 2 [5] = molecular target: T2, Cannabinoid receptor 2; experiment: Displacement of [3H]-CP-55940 from human recombinant CB2 receptor expressed in HEK293 cells; type: cell-based
Method in brief: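 Radioligand binding assay on human recombinant CB2 receptor. The read-out was percent displacement of radioligand at the highest concentration tested. IC50 values were determined, and Ki values were calculated from them.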

Homo sapiens = species on record: Homo sapiens; experiment: Selectivity index, ratio of Ki for human recombinant CB1 receptor to Ki for human recombinant CB2 receptor; method in brief: as §1

SMILES | Activity (Cannabinoid receptor 1 [1]) | IC50 (Cannabinoid receptor 1 [2]) | Ki (Cannabinoid receptor 1 [2]) | Activity (Cannabinoid receptor 2 [3]) | inhibition [4] | IC50 (Cannabinoid receptor 2 [5]) | Ki (Cannabinoid receptor 2 [5]) | Ratio Ki (Homo sapiens)
O=C(/C=C/c1ccc2ccccc2c1)CCCC(=O)N1CCCCC1 | 34% | > 10 µM | > 10 µM | 36.8% | inactive | > 10 µM | > 10 µM | –
COc1ccc(/C=C/C(=O)CCC(=O)N2CCCCC2)cc1OC | < 50% | > 10 µM | > 10 µM | 50% | inactive | > 10 µM | > 10 µM | –
O=C(/C=C/c1ccc2ccccc2c1)CCC(=O)Nc1ccc(O)cc1 | < 50% | > 10 µM | > 10 µM | < 50% | inactive | > 10 µM | > 10 µM | –
COc1ccc(/C=C/C(=O)CCC(=O)NCCO)cc1OC | < 50% | > 10 µM | > 10 µM | < 50% | inactive | > 10 µM | > 10 µM | –
CCOC(=O)CNC(=O)CCC(=O)/C=C/c1ccc2ccccc2c1 | 5.73% | > 10 µM | > 10 µM | 54.6% | inactive | 9.82 µM | 2.5 µM | > 4
O=C(/C=C/c1ccc2ccccc2c1)CCC(=O)NCCO | 0% | > 10 µM | > 10 µM | 56.5% | inactive | 1 µM | 1.03 µM | > 4.41
O=C(/C=C/c1ccc2ccccc2c1)CCC(=O)N(CCO)CCO | 1.81% | > 10 µM | > 10 µM | 27.3% | inactive | > 10 µM | > 10 µM | –
C[C@H](CO)NC(=O)CCC(=O)/C=C/c1ccc2ccccc2c1 | 2.48% | > 10 µM | > 10 µM | 38.3% | inactive | > 10 µM | > 10 µM | –
COc1ccc(/C=C/C(=O)CCC(=O)Nc2ccc(O)cc2)cc1 | < 50% | > 10 µM | > 10 µM | < 50% | inactive | > 10 µM | > 10 µM | –
C[C@@H](CO)NC(=O)CCCC(=O)/C=C/c1ccc2ccccc2c1 | > 10% | > 10 µM | > 10 µM | 37.7% | inactive | > 10 µM | > 10 µM | –
O=C(O)CCC(=O)/C=C/c1ccc2ccccc2c1 | 11.8% | > 10 µM | > 10 µM | 13.7% | inactive | > 10 µM | > 10 µM | –
O=C(/C=C/c1ccc(-c2ccccc2)cc1)CCC(=O)NCCO | 5.25% | > 10 µM | > 10 µM | 46.1% | inactive | > 10 µM | > 10 µM | –
O=C(O)CCCC(=O)/C=C/c1ccc2ccccc2c1 | 21.5% | > 10 µM | > 10 µM | 23.4% | inactive | > 10 µM | > 10 µM | –
O=C(/C=C/c1ccc2ccccc2c1)CCCC(=O)NCCO | 4.58% | > 10 µM | > 10 µM | 72% | inactive | 4.08 µM | 1.03 µM | > 9.71
CCOC(=O)CNC(=O)CCCC(=O)/C=C/c1ccc2ccccc2c1 | 41.5% | > 10 µM | > 10 µM | 41.7% | inactive | > 10 µM | > 10 µM | –
O=C(CCC(=O)NCCO)CCc1ccc(-c2ccccc2)cc1 | 10.9% | > 10 µM | > 10 µM | 53% | inactive | 8.85 µM | 2.25 µM | > 4.44
O=C(CCC(=O)N1CCOCC1)c1ccc(-c2ccccc2)cc1 | 12.2% | > 10 µM | > 10 µM | 14.9% | inactive | > 10 µM | > 10 µM | –
O=C(/C=C/c1ccc2ccccc2c1)CCCC(=O)NC1CC1 | 15.3% | > 10 µM | > 10 µM | 56.7% | inactive | 8.02 µM | 2.04 µM | > 4.9
O=C(/C=C/c1ccc2ccccc2c1)CCC(=O)N1CCCCC1 | < 50% | > 10 µM | > 10 µM | < 50% | inactive | > 10 µM | > 10 µM | –
O=C(/C=C/c1ccc2ccccc2c1)CCC(=O)NC1CC1 | 3.25% | > 10 µM | > 10 µM | 35.6% | inactive | > 10 µM | > 10 µM | –
